The values below come from ChEMBL document CHEMBL1765010, “Reversible competitive α-ketoheterocycle inhibitors of fatty acid amide hydrolase containing additional conformational constraints in the acyl side chain: orally active, long-acting analgesics” (J Med Chem, 2011).

Data set [1] deals with Mus musculus. As to the kind of experiment: Inhibition of FAAH in C57Bl/6J mouse brain assessed as increase of anandamide level at 10 mg/kg, po. It counts as functional. Set-up: scale not given: the % may be the effect or the level left. The essentials:
(§1)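 Male C57Bl/6J mice (<6 months, 20–28 g) given compound orally as a PEG300 solution at 10, 25 or 50 mg/kg, with 3 mice per group in the 50 mg/kg p.o. comparison; brains collected 1 h post-dose. Lipids extracted in CHCl3:MeOH:Tris pH 8.0 with deuterated internal standards, then measured by C18 LC-ESI-MS/MS relative to vehicle-treated mice.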

The target of data set [2] is T1, Fatty-acid amide hydrolase 1 (Homo sapiens) (UniProt O00519).
T1 sequence (whole entry): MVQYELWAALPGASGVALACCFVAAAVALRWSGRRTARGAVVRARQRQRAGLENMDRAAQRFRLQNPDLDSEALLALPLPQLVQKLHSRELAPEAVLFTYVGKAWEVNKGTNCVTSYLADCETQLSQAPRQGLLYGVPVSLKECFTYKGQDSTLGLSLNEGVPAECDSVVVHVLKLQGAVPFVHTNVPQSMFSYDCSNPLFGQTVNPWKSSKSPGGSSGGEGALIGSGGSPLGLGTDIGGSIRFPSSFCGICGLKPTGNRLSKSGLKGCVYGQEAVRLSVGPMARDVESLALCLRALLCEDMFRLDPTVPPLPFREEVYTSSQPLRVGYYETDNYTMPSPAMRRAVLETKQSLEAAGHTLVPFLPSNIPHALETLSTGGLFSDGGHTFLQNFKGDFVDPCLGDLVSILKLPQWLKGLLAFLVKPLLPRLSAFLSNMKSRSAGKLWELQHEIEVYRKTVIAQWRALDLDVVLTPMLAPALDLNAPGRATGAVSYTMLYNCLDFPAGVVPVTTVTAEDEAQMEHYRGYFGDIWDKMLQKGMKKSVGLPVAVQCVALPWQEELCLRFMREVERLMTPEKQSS
Description: Reversible inhibition of full-length human FAAH expressed in COS-7 cells by Lineweaver-Burk analysis. It counts as cell-based. The gist of the method:
(§2)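 Solubilized membrane lysate of COS-7 cells transiently transfected with full-length human FAAH cDNA. Aliquots quenched in 0.1 N HCl at three times; oleamide/oleic acid extracted into EtOAc and separated by TLC. Initial rates (≤10–20% conversion) analysed by Lineweaver–Burk plot.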

For data set [3], the system named is Mus musculus. As to the kind of experiment: Analgesic activity in C57BL/6 mouse chronic constriction injury model assessed as reversal of von Frey filament-induced mechanical allodynia at 50 mg/kg, po measured up to 6 hrs. It counts as functional, organism-based. Set-up: dose 50 mg/kg. The essentials: (§3)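 Male C57BL/6 mice with sciatic nerve chronic constriction injury (two silk ligatures, isoflurane anesthesia), tested from 10 days post-surgery after 2 days of apparatus habituation. Single oral dose in PEG300 or vehicle. Blinded observer tested ipsilateral and contralateral paws at 1, 3, 6 and 9 h: von Frey up-down method (0.16–6.0 g filaments, 5 stimuli each) and acetone-induced cold response. n = 9–10; mean ± SEM.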

Data set [4] deals with Mus musculus. As to the kind of experiment: Toxicity in C57BL/6 mouse assessed as hypothermia at 50 mg/kg, po. It counts as organism-based. The arrangement: dose 50 mg/kg, route oral. As to conditions: in vivo.
The test system of data set [5] is Mus musculus. Description: Inhibition of FAAH in C57Bl/6J mouse brain assessed as increase of 2-arachidonoylglycerol level at 50 mg/kg, po after 1 hr relative to control. The class given is functional. The essentials:
as §1

Data set [6] has as its system Mus musculus. As to the kind of experiment: Inhibition of FAAH in C57Bl/6J mouse liver assessed as increase of anandamide level at 30 mg/kg, ip after 1 hr relative to control. The class given is functional. As to conditions: route intraperitoneal.
Data set [7] deals with Mus musculus. As to the kind of experiment: Toxicity in C57BL/6 mouse assessed as catalepsy at 50 mg/kg, po. It counts as organism-based. The arrangement: dose 50 mg/kg, route oral. The following applies: in vivo.
For data set [8], the system named is Mus musculus. As to the kind of experiment: Inhibition of FAAH in C57Bl/6J mouse brain assessed as increase of 2-arachidonoylglycerol level at 30 mg/kg, ip after 1 hr relative to control. It counts as functional. The following applies: route intraperitoneal. The gist of the method:
(§4)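 Male C57Bl/6J mice (<6 months, 20–28 g) dosed i.p. at 30 mg/kg in 18:1:1 saline:ethanol:emulphor emulsion; brains taken 1 h later. One mouse in the initial screen, 3 per group in the follow-up. Brain homogenized in CHCl3:MeOH:Tris pH 8.0 with deuterated lipid standards; organic extract quantified by reverse-phase C18 LC-ESI-MS/MS against vehicle controls.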

The target of data set [9] is T1, Fatty-acid amide hydrolase 1 (Homo sapiens). Description: Competitive inhibition of full-length human FAAH expressed in COS-7 cells by Lineweaver-Burk analysis. The class given is cell-based. The gist of the method:
as §2

Data set [10] relates to Mus musculus. As to the kind of experiment: Toxicity in C57BL/6 mouse assessed as hypomotility at 50 mg/kg, po. The class given is organism-based. Set-up: dose 50 mg/kg, route oral. As to conditions: in vivo.
Data set [11] concerns Mus musculus. Description: Inhibition of FAAH in C57Bl/6J mouse brain assessed as increase of N-palmitoyl ethanolamine level at 50 mg/kg, po after 1 hr relative to control. It counts as functional. The essentials: as §1
Data set [12] concerns Mus musculus. As to the kind of experiment: Inhibition of FAAH in C57Bl/6J mouse brain assessed as increase of anandamide level at 25 to 50 mg/kg, po after 1 hr relative to control. It counts as functional. As to conditions: dose mg/kg 25-50. The essentials:
as §1

Data set [13] relates to Mus musculus. Description: Analgesic activity in C57BL/6 mouse chronic constriction injury model assessed as reversal of paws ipsilateral to CCI surgery at 50 mg/kg, po measured up to 9 hrs. The arrangement: dose 50 mg/kg. The class given is functional, organism-based. The essentials:
as §3

Data set [14] concerns Mus musculus. As to the kind of experiment: Inhibition of FAAH in C57Bl/6J mouse brain assessed as increase of anandamide level at 30 mg/kg, ip after 1 hr relative to control. The class given is functional. The following applies: route intraperitoneal. The essentials: as §4
Data set [15] concerns Mus musculus. As to the kind of experiment: Analgesic activity in C57BL/6 mouse chronic constriction injury model assessed as reversal of acetone-induced cold allodynia at 50 mg/kg, po measured up to 9 hrs. The class given is functional, organism-based. The arrangement: dose 50 mg/kg. The gist of the method:
as §3

For data set [16], the system named is Mus musculus. As to the kind of experiment: Inhibition of FAAH in C57Bl/6J mouse brain assessed as increase of anandamide level at 50 mg/kg, po. The class given is functional, organism-based. The arrangement: dose 50 mg/kg. The following applies: TDE = time-dependent effect. The gist of the method: (§5)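 Male C57Bl/6J mice (<6 months, 20–28 g) given a single oral dose as a PEG300 solution. Brains were homogenized in CHCl3:MeOH:Tris pH 8.0 containing deuterated internal standards. The organic extract was analysed by reverse-phase C18 LC–ESI triple-quadrupole MS for anandamide, PEA, OEA and 2-AG. Dose series (10, 25, 50 mg/kg) was sampled at 1 h; the 50 mg/kg time course ran to 9 h. Three mice per group in the i.p./p.o. comparison.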

The subject of data set [17] is Mus musculus. Description: Inhibition of FAAH in C57Bl/6J mouse brain assessed as increase of anandamide level at 50 mg/kg, po after 1 hr relative to control. It counts as functional. The gist of the method: as §1
The test system of data set [18] is Mus musculus. As to the kind of experiment: Inhibition of FAAH in C57Bl/6J mouse brain assessed as increase of N-palmitoyl ethanolamine level at 50 mg/kg, po. The class given is functional, organism-based. The arrangement: dose 50 mg/kg. As to conditions: TDE = time-dependent effect. The essentials: as §5
In data set [19] the test system is Mus musculus. Description: Inhibition of FAAH in C57Bl/6J mouse brain assessed as increase of N-palmitoyl ethanolamine level at 30 mg/kg, ip after 1 hr relative to control. It counts as functional. As to conditions: route intraperitoneal. The essentials: as §4

Calls of active or inactive are those of the source. The calls are words filed in the database; no cut-off is given here.

Take `O=C(c1ncc(-c2ccccn2)o1)[C@H]1CCc2cc(Oc3ccccc3)ccc2C1`: the Activity in data set [1] was above 90%; in data set [4], “Non-toxic”; in data set [7], “Non-toxic”; in data set [10], “Non-toxic”; in data set [16], “tde”; in data set [18], “tde”. The inhibition entry in data set [2] and in data set [9] was “Active” each time. Further, the result in data set [3], in data set [13] and in data set [15] was Active. For the same compound, the “fold change (FC)” value in data set [5] was determined as 1.4; in data set [6] it was 6; in data set [8], 0.9; in data set [11], 7.7; in [12] it was 12; in [14] it was 5.1. Also, the fold change (FC) in [17] was determined as 13; in data set [19], 7.2.
